Source: ChEMBL document CHEMBL1122710, “6-Methylangelicins: a new series of potential photochemotherapeutic agents for the treatment of psoriasis” (J Med Chem, 1984)
“And” between values parts separate entries of the source, which are not always exact repeats. Identical values can stand only once. The source made the active and inactive calls. No cut-off for these calls is given here.

How the values were obtained:
[1] = species on record: Mus musculus; assay: Compound was evaluated for 50% inhibition of DNA synthesis in Ehrlich ascites tumor cells by irradiation (365 nM) at 1.9 x 10e -5M incubated with [3H]thymidine at 37 degree C (p 0.05); type: functional
Procedure, shortened: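 Ehrlich ascites tumor cells (2×10^7 cells/mL in Hanks' solution) are irradiated on ice with the compound present, using an HPW 125 lamp at 20 cm. 2×10^6 cells are then pulsed with 1 μCi [3H]thymidine for 15 min at 37 °C. TCA-insoluble counts are taken as % of untreated controls, at least duplicates per dose. UV-A dose for 50% inhibition is derived by probit analysis.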

[2] = test system: Nucleic Acid; assay: (§1) Compound was evaluated for the association constant to an isolated site of DNA; type: nucleic-acid assay; set-up: unit not given here; conditions: Bos taurus
[3] = test system: Nucleic Acid; assay: Compound was evaluated for the binding parameter by determining rate constant; type: nucleic-acid assay; conditions: Bos taurus
[4] = test system: Nucleic Acid; assay: Compound was evaluated for the binding parameter by determining the number of nucleotides occluded by a bound angelicin (n); type: nucleic-acid assay; conditions: Bos taurus
[5] = test system: Nucleic Acid; assay: (§2) Compound was evaluated for the frequency of the binding site that is the number of molecules bound to every nucleotide (1/n); type: nucleic-acid assay; conditions: Bos taurus
[6] = species on record: Homo sapiens; assay: (§3) Number of treatments at dose of 6 J/cm e2 ultraviolet-A radiation; type: functional
Procedure, shortened: (§4)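 Psoriasis patients, with 4×4 cm skin areas per treatment. Ethanolic solution (0.1% w/v) is applied topically to 5 μg/cm² and left to evaporate. After 20 min, the area is irradiated with a UV-A fluorescent PUVA lamp. Starting dose is 2.5 J/cm², increased up to 13 J/cm² by skin tolerance. Control areas get compound without UV-A, or UV-A alone.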

[7] = Percentage of clearance of psoriatic lesions by 8-methoxypsoralen (8-MOP) for comparison at dose of 10 J/cm e2 ultraviolet-A radiation; type: ADME, organism-based; conditions: in vivo; procedure, shortened: as §4
[8] = species on record: Homo sapiens; assay: Number of treatments at dose of 4 J/cm e2 ultraviolet-A radiation (patient); type: functional; procedure, shortened: as §4
[9] = species on record: Homo sapiens; assay: Erythema induction by the compound at dose of 10 J/cm e2 ultraviolet-A radiation in patient; - = absent; type: functional, organism-based; procedure, shortened: as §4
[10] = species on record: Homo sapiens; assay: Number of treatments at dose of 10 J/cm e2 ultraviolet-A radiation; type: functional; procedure, shortened: as §4
[11] = Percentage of clearance of psoriatic lesions by the compound at dose of 6 J/cm e2 ultraviolet-A radiation; type: ADME, organism-based; conditions: in vivo; procedure, shortened: as §4
[12] = species on record: Homo sapiens; assay: Erythema induction by the compound at dose of 4 J/cm e2 ultraviolet-A radiation in patient; - = absent; type: functional, organism-based; procedure, shortened: as §4
[13] = Percentage of clearance of psoriatic lesions by 8-methoxypsoralen (8-MOP) for comparison at dose of 6 J/cm e2 ultraviolet-A radiation; type: ADME, organism-based; conditions: in vivo; procedure, shortened: as §4
[14] = species on record: Homo sapiens; assay: Erythema induction by the compound at dose of 6 J/cm e2 ultraviolet-A radiation in patient; - = absent; type: functional, organism-based; procedure, shortened: as §4
[15] = species on record: Homo sapiens; assay: Pigmentation capacity of 8-methoxypsoralen (8-MOP) for comparison at dose of 4 J/cm e2 ultraviolet-A radiation in patient; - = absent; type: functional, organism-based; procedure, shortened: as §4
[16] = species on record: Homo sapiens; assay: Pigmentation capacity of 8-methoxypsoralen (8-MOP) for comparison at dose of 10 J/cm e2 ultraviolet-A radiation in patient; +=moderate; type: functional, organism-based; procedure, shortened: as §4
[17] = Percentage of clearance of psoriatic lesions by the compound at dose of 4 J/cm e2 ultraviolet-A radiation; type: ADME, organism-based; conditions: in vivo; procedure, shortened: as §4
[18] = species on record: Homo sapiens; assay: Number of treatments at dose of 8 J/cm e2 ultraviolet-A radiation; type: functional; procedure, shortened: as §4
[19] = Percentage of clearance of psoriatic lesions by 8-methoxypsoralen (8-MOP) for comparison at dose of 8 J/cm e2 ultraviolet-A radiation; type: ADME, organism-based; conditions: in vivo; procedure, shortened: as §4
[20] = species on record: Homo sapiens; assay: as §3; type: functional; procedure, shortened: as §4; remark: listed apart in the source
[21] = species on record: Homo sapiens; assay: Erythema induction by the compound at dose of 8 J/cm e2 ultraviolet-A radiation in patient; - = absent; type: functional, organism-based; procedure, shortened: as §4
[22] = species on record: Homo sapiens; assay: Pigmentation capacity of 8-methoxypsoralen (8-MOP) for comparison at dose of 6 J/cm e2 ultraviolet-A radiation in patient; + = moderate; type: functional, organism-based; procedure, shortened: as §4
[23] = species on record: Homo sapiens; assay: Pigmentation capacity of 8-methoxypsoralen (8-MOP) for comparison at dose of 8 J/cm e2 ultraviolet-A radiation in patient; +=moderate; type: functional, organism-based; procedure, shortened: as §4
[24] = Percentage of clearance of psoriatic lesions by the compound at dose of 8 J/cm e2 ultraviolet-A radiation; type: ADME, organism-based; conditions: in vivo; procedure, shortened: as §4
[25] = species on record: Homo sapiens; assay: Erythema induction by 8-methoxypsoralen (8-MOP) for comparison at dose of 8 J/cm e2 ultraviolet-A radiation in patient, +=moderate; type: functional, organism-based; procedure, shortened: as §4
[26] = species on record: Homo sapiens; assay: Pigmentation capacity at dose of 6 J/cm e2 ultraviolet-A radiation in patient; + = moderate; type: functional, organism-based; procedure, shortened: as §4
[27] = Percentage of clearance of psoriatic lesions by the compound at dose of 10 J/cm e2 ultraviolet-A radiation; type: ADME, organism-based; conditions: in vivo; procedure, shortened: as §4
[28] = species on record: Homo sapiens; assay: Erythema induction by the compound at dose of 9 J/cm e2 ultraviolet-A radiation in patient; - = absent; type: functional, organism-based; procedure, shortened: as §4
[29] = species on record: Homo sapiens; assay: Number of treatments at dose of 9 J/cm e2 ultraviolet-A radiation; type: functional; procedure, shortened: as §4
[30] = species on record: Homo sapiens; assay: Pigmentation capacity at dose of 8 J/cm e2 ultraviolet-A radiation in patient; + = moderate; type: functional, organism-based; procedure, shortened: as §4
[31] = Percentage of clearance of psoriatic lesions by 8-methoxypsoralen (8-MOP) for comparison at dose of 9 J/cm e2 ultraviolet-A radiation; type: ADME, organism-based; conditions: in vivo; procedure, shortened: as §4
[32] = species on record: Homo sapiens; assay: Pigmentation capacity at dose of 9 J/cm e2 ultraviolet-A radiation in patient; + = moderate; type: functional, organism-based; procedure, shortened: as §4
[33] = Percentage of clearance of psoriatic lesions by the compound at dose of 9 J/cm e2 ultraviolet-A radiation; type: ADME, organism-based; conditions: in vivo; procedure, shortened: as §4
[34] = species on record: Bos taurus; assay: as §2
[35] = species on record: Bos taurus; assay: as §1

Structure (SMILES): COc1c2occc2cc2ccc(=O)oc12 [METHOXSALEN]
- ID50 [1]: 1.38e+19 quanta
- K [2]: 736
- Rate constant [3]: 0.031 min⁻¹
- Activity [4]: 7.81
- Activity [5]: 0.128

Structure (SMILES): O=c1ccc2ccc3occc3c2o1 [ANGELICIN]
- ID50 [1]: 2.5e+19 quanta
- K [2]: 560
- Rate constant [3]: 0.011 min⁻¹
- Activity [4]: 15.9
- Activity [5]: 0.063

Structure (SMILES): Cc1cc(=O)oc2c1cc(C)c1occ(C)c12
- Activity [6]: 9
- Lesion_Clearance [7]: 90%
- Activity [8]: 11
- Erythema induction [9]: inactive
- ID50 [1]: 6e+16 quanta
- Activity [10]: 15
- Lesion_Clearance [11]: 100%
- Erythema induction [12]: inactive
- Lesion_Clearance [13]: 80% and 85%
- Erythema induction [14]: inactive
- K [2]: 10100
- Pigmentation capacity [15]: inactive
- Pigmentation capacity [16]: moderate
- Lesion_Clearance [17]: 95%
- Activity [18]: 11
- Rate constant [3]: 0.133 min⁻¹
- Activity [4]: 11
- Activity [5]: 0.091
- Lesion_Clearance [19]: 75%
- Activity [20]: 9
- Erythema induction [21]: inactive
- Pigmentation capacity [22]: moderate
- Pigmentation capacity [23]: moderate
- Lesion_Clearance [24]: 100%
- Erythema induction [25]: moderate
- Pigmentation capacity [26]: moderate
- Lesion_Clearance [27]: 90%

Structure (SMILES): Cc1cc2ccc(=O)oc2c2c(C)coc12
- ID50 [1]: 2.2e+18 quanta
- Erythema induction [28]: inactive
- Activity [29]: 15
- Pigmentation capacity [30]: moderate
- K [2]: 6300
- Activity [18]: 15
- Lesion_Clearance [31]: 70%
- Rate constant [3]: 0.099 min⁻¹
- Pigmentation capacity [32]: moderate
- Activity [4]: 16.4
- Activity [5]: 0.061
- Lesion_Clearance [19]: 85%
- Erythema induction [21]: inactive
- Lesion_Clearance [24]: 100%
- Lesion_Clearance [33]: 90%

Structure (SMILES): Cc1c(C)c2occc2c2oc(=O)ccc12
- ID50 [1]: 3e+19 quanta

Structure (SMILES): Cc1cc(=O)oc2c1cc(C)c1occc12
- ID50 [1]: 4e+18 quanta
- K [2]: 2990
- Rate constant [3]: 0.0523 min⁻¹
- Activity [4]: 15.9
- Activity [5]: 0.063

Structure (SMILES): Cc1cc2ccc(=O)oc2c2ccoc12
- ID50 [1]: 2.63e+19 quanta
- Activity [34]: 0.048
- K [35]: 925
- Rate constant [3]: 0.036 min⁻¹
- Activity [4]: 20.8

Structure (SMILES): Cc1cc2c(o1)c(C)cc1c(C)cc(=O)oc12
- ID50 [1]: 3.87e+18 quanta
- K [2]: 3310
- Rate constant [3]: 0.0702 min⁻¹
- Activity [4]: 22.2
- Activity [5]: 0.045

Structure (SMILES): Cc1cc2c(o1)c(C)c(C)c1ccc(=O)oc12
- ID50 [1]: 3e+19 quanta
- K [2]: 3730
- Rate constant [3]: 0.023 min⁻¹
- Activity [4]: 14.3
- Activity [5]: 0.07

Structure (SMILES): Cc1cc2c(o1)c(C)cc1ccc(=O)oc12
- ID50 [1]: 1.19e+19 quanta
- K [2]: 1980
- Rate constant [3]: 0.03 min⁻¹
- Activity [4]: 12.8
- Activity [5]: 0.078
